Measured values: ChEMBL document CHEMBL1240409, “Design, synthesis and evaluation of (E)-alpha-benzylthio chalcones as novel inhibitors of BCR-ABL kinase” (Bioorg Med Chem, 2010)

Experiments:
DU-145 = assay: Growth inhibition of human DU145 cells after 96 hrs by trypan blue exclusion assay; type: functional; settings: DU-145, 96 h
K562 = assay: Growth inhibition of human K562 cells expressing p210Bcr/Abl after 96 hrs by trypan blue exclusion assay; type: functional, cell-based; settings: K562, 96 h
Procedure, shortened: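 K562 cells were kept in RPMI with 10% FBS and penicillin–streptomycin at 37 °C under 5% CO2. Cells were seeded at 1 × 10^5 cells/mL with a range of compound concentrations, using DMSO as the negative control. After 96 h, viability was counted by Trypan blue exclusion and expressed as percent of DMSO control to derive GI50.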

| GI50 (DU-145) [µM] | GI50 (K562) [µM] | Compound |
| --- | --- | --- |
| 10 | 10 | O=C(/C(=C\c1cccc(Cl)c1Cl)SCc1ccc(Cl)cc1)c1ccc(Br)cc1 |
| 1 | 1 | O=C(/C(=C\c1ccc(Br)c([N+](=O)[O-])c1)Sc1ccc(Br)cc1)c1ccc(Br)cc1 |
| > 100 | > 100 | O=C(/C(=C\c1c(O)cc(O)cc1O)Sc1ccccc1Br)c1ccc(Cl)cc1 |
| 1 | 1 | COc1ccccc1/C=C(/SCc1ccc(Cl)cc1)C(=O)c1ccc(Cl)cc1 |
| 10 | 1 | O=C(/C(=C\c1ccc(O)cc1)SCc1ccc(F)cc1)c1ccc(Br)cc1 |
| 10 | 50 | COc1cc(OC)c(C=C(C(=O)c2ccc(Cl)cc2)[S+]([O-])Cc2ccccc2Cl)c(OC)c1 (configuration not stated) |
| 10 | 1 | CCOc1ccc(/C=C(\C(=O)c2ccc(Cl)cc2)S(=O)(=O)Cc2ccccc2Cl)cc1OC |
| > 100 | 50 | CN(C)c1ccc(/C=C(\C(=O)c2ccc(Cl)cc2)S(=O)(=O)c2ccc(Br)cc2)cc1 |
| 25 | 25 | COc1ccccc1/C=C(\C(=O)c1ccc(Br)cc1)S(=O)(=O)Cc1ccc(F)cc1 |
| 1 | 1 | O=C(/C(=C\c1c[nH]c2ccccc12)Sc1ccc(Br)cc1)c1ccc(Br)cc1 |
| 1 | 1 | O=C(/C(=C\c1cc(Cl)cc(Cl)c1Cl)SCc1ccc(Cl)cc1)c1ccc(Br)cc1 |
| 10 | 1 | Cc1ccsc1/C=C(\C(=O)c1ccc(Cl)cc1)S(=O)(=O)Cc1ccc(F)cc1 |
| 50 | 50 | O=C(/C(=C\c1ccc(O)c([N+](=O)[O-])c1)S(=O)(=O)Cc1ccc(Br)cc1)c1c(F)c(F)c(F)c(F)c1F |
| 1 | 1 | O=C(/C(=C\c1cc(Cl)cc(Cl)c1Cl)S(=O)(=O)Cc1ccc(Cl)cc1)c1ccc(Br)cc1 |
| 1 | 10 | COc1ccccc1/C=C(/SCc1ccc(Cl)cc1)C(=O)c1ccc(Br)cc1 |
| 10 | 1 | O=C(/C(=C\c1ccc(Cl)cc1)SCc1ccc(F)cc1)c1ccc(Cl)cc1 |
| 25 | 1 | CCOc1ccc(/C=C(/SCc2ccc(Cl)c(Cl)c2)C(=O)c2ccc(Cl)cc2)cc1OC |
| 50 | 50 | Cc1ccc(S/C(=C/c2sccc2C)C(=O)c2ccc(Br)cc2)cc1 |
| 10 | 25 | Cc1ccc(/C=C(\C(=O)c2ccc(Cl)cc2)S(=O)(=O)Cc2ccc(Cl)cc2Cl)s1 |
| 10 | – | COc1cccc(OC)c1/C=C(\C(=O)c1ccc(Br)cc1)S(=O)(=O)c1ccc(Br)cc1 |
| – | 1 | COc1ccc(/C=C(/SCc2ccc(Cl)cc2)C(=O)c2ccc(Cl)cc2)cc1O |
| – | 10 | O=C(/C(=C\c1ccc(F)c([N+](=O)[O-])c1)Sc1ccc(Cl)cc1)c1ccc(Cl)cc1 |

The next lines start with the compound.

| Compound | GI50 (DU-145) [µM] | GI50 (K562) [µM] |
| --- | --- | --- |
| COc1ccc(S/C(=C/c2ccccc2OCc2ccccc2)C(=O)c2ccc(Cl)cc2)cc1 | 1 | 1 |
| Cc1ccc(S(=O)(=O)/C(=C/c2cc(C)cc(C)c2)C(=O)c2ccc(Cl)cc2)cc1 | 1 | 1 |
| Cc1ccc(CS/C(=C/c2ccc(Cl)cc2)C(=O)c2ccc(Cl)cc2)cc1 | 10 | 1 |
| Cc1ccc(S/C(=C/c2cc(C)cc(C)c2)C(=O)c2ccc(Cl)cc2)cc1 | 50 | 25 |
| Cc1ccc(CS/C(=C/c2ccc(F)cc2C(F)(F)F)C(=O)c2ccc(Cl)cc2)cc1 | 50 | 50 |
| O=C(/C(=C\c1ccc(Br)c(O)c1)Sc1ccc(Br)cc1)c1ccc(Br)cc1 | 1 | 1 |
| COc1ccc(/C=C(\C(=O)c2ccc(Br)cc2)S(=O)(=O)c2ccc(Br)cc2)cc1 | 25 | 10 |
| CCOc1ccc(/C=C(/Sc2ccc(C)cc2)C(=O)c2ccc(Cl)cc2)cc1OC | 25 | 10 |
| O=C(O)c1ccc(C(=O)/C(=C\c2ccc(Cl)c([N+](=O)[O-])c2)SCc2ccc(C(F)(F)F)cc2)cc1 | 1 | 1 |
| Cc1ccc(/C=C(\C(=O)c2ccc([N+](=O)[O-])cc2)S(=O)(=O)Cc2ccc(Cl)cc2)s1 | 25 | 10 |
| COc1ccccc1/C=C(/SCc1ccc(C)cc1)C(=O)c1ccc(Cl)cc1 | 10 | 10 |
| COc1cc(OC)c(/C=C(/SCc2ccc(F)cc2)C(=O)c2ccc(Cl)cc2)c(OC)c1 | 10 | 10 |
| O=C(/C(=C\c1ccc2ccccc2n1)SCc1ccc(F)cc1)c1ccc(Br)cc1 | 25 | 25 |
| CSc1ccc(/C=C(\C(=O)c2ccc(Br)cc2)S(=O)(=O)Cc2ccc(C)cc2)cc1 | 10 | 10 |
| Cc1cc(C)cc(/C=C(\C(=O)c2ccc(Cl)cc2)S(=O)(=O)c2ccc(Br)cc2)c1 | 10 | 10 |
| O=C(/C(=C\c1c(O)cc(O)cc1O)SCc1ccc(Cl)cc1Cl)c1ccc(Cl)cc1 | 25 | > 100 |
| O=C(/C(=C\c1ccc(F)c([N+](=O)[O-])c1)SCc1ccc(Br)cc1)c1ccc(Cl)c([N+](=O)[O-])c1 | > 100 | > 100 |

| Compound | GI50 (DU-145) [µM] | GI50 (K562) [µM] |
| --- | --- | --- |
| Cc1ccc(S/C(=C/c2c[nH]c3ccc(Cl)cc23)C(=O)c2ccc(Br)cc2)cc1 | 1 | 1 |
| COc1ccc(C=C(C(=O)c2ccc(OC)cc2)S(=O)(=O)Cc2ccc([N+](=O)[O-])cc2)cc1 | 25 | 10 |
| Cc1ccc(CS(=O)(=O)/C(=C/c2ccc(N(C)C)cc2)C(=O)c2ccc(Cl)cc2)cc1 | 50 | 50 |
| Cc1ccsc1/C=C(\C(=O)c1ccc([N+](=O)[O-])cc1)S(=O)(=O)Cc1ccc(Cl)cc1 | 1 | 1 |
| Nc1c(Br)cc(Br)cc1/C=C(/Sc1ccc(Br)cc1)C(=O)c1ccc(Br)cc1 | > 100 | > 100 |
| Cc1ccc(CS/C(=C/c2cc(C)ccc2C)C(=O)c2ccc(Cl)cc2)cc1 | 10 | 10 |
| O=C(/C(=C\c1ccc(O)c([N+](=O)[O-])c1)S(=O)(=O)Cc1ccc(Br)cc1)c1ccc(Br)cc1 | 10 | 1 |
| Cc1ccc(CS/C(=C/c2c[nH]c3ccc(Br)cc23)C(=O)c2ccc(Cl)cc2)cc1 | 1 | 1 |
| O=C(/C(=C\c1c[nH]c2ccccc12)S(=O)(=O)Cc1ccc(F)cc1)c1ccc(Cl)cc1 | 50 | 50 |
| CSc1ccc(/C=C(\C(=O)c2ccc(Br)cc2)S(=O)(=O)Cc2ccc(F)cc2)cc1 | 50 | > 100 |
| Cc1ccc(CS/C(=C/c2ccc(C)s2)C(=O)c2ccc(Cl)cc2)cc1 | 50 | 50 |
| Cc1ccc(S(=O)(=O)/C(=C/c2c[nH]c3ccccc23)C(=O)c2ccc(Br)cc2)cc1 | 10 | 10 |
| O=C(/C(=C\c1ccc(Br)cc1)Sc1ccc(Br)cc1)c1ccc(Cl)cc1 | 1 | 1 |
| Cc1ccc(/C=C(/SCc2ccc(Cl)cc2)C(=O)c2ccc(Cl)cc2)s1 | 50 | 50 |
| CSc1ccc(/C=C(\C(=O)c2ccc(Cl)cc2)S(=O)(=O)Cc2ccc(C)cc2)cc1 | 10 | 25 |
| O=C(/C(=C\c1ccc(F)c([N+](=O)[O-])c1)SCc1ccc(Br)cc1)c1ccc(C(F)(F)F)cc1 | – | 1 |
| O=C(/C(=C\c1ccc(F)cc1)Sc1ccc(Br)cc1)c1ccc(Br)cc1 | – | 1 |
